Screening results deposited in PubChem BioAssay by Broad Institute.
FGF22 binding – binders of human FGF22 protein, primary screen, FGF22 synaptogenesis inhibitor project, biophysical, thermal shift, single point; recombinant FGF22 thermal shift, SYPRO orange fluorescence; percent of sucrose octasulfate shift, DMSO zero; 340,000 tested, 1.5% active; activity (Tm shift, normalised), % at 9.99 µM; Fibroblast growth factor 22 (Homo sapiens), Q9HCT0;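 active = mean Tm shift, scaled 0 neutral to 100 positive control, at about 1.3% or above, every replicate too, limit read from the data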
PGC1a acetyl inh – inhibitors of PGC1a acetylation signal, primary screen, cell-based, U2OS, AlphaScreen, inhibitor mode; 350,000 tested, 0.17% active; AlphaScreen anti-acetyl-lysine; with virally co-expressed GCN5 acetyltransferase; inhibition, % at 15.6 µM;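 active = every replicate shows inhibition of at least 40%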;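 also: 0% = neutral control wells and 100% = positive control wells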
ERAP1 inh – human ERAP1 aminopeptidase inhibitors, primary screen, biochemical, single point, plate reader. recombinant ERAP1, Leu-AMC fluorescence, 60 min. inhibition, % at 10.7 µM. 340,000 tested, 0.15% active. AID 652197, 2013;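 active = mean replicate inhibition of at least 30%, or all replicates individually reaching that 30% level; inactive = mean below 30% and not every replicate reaching it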;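 also: 0% = neutral control wells and 100% = L-leucinethiol positive control wells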
Target sequence (Q9NZ08 whole entry, looked up): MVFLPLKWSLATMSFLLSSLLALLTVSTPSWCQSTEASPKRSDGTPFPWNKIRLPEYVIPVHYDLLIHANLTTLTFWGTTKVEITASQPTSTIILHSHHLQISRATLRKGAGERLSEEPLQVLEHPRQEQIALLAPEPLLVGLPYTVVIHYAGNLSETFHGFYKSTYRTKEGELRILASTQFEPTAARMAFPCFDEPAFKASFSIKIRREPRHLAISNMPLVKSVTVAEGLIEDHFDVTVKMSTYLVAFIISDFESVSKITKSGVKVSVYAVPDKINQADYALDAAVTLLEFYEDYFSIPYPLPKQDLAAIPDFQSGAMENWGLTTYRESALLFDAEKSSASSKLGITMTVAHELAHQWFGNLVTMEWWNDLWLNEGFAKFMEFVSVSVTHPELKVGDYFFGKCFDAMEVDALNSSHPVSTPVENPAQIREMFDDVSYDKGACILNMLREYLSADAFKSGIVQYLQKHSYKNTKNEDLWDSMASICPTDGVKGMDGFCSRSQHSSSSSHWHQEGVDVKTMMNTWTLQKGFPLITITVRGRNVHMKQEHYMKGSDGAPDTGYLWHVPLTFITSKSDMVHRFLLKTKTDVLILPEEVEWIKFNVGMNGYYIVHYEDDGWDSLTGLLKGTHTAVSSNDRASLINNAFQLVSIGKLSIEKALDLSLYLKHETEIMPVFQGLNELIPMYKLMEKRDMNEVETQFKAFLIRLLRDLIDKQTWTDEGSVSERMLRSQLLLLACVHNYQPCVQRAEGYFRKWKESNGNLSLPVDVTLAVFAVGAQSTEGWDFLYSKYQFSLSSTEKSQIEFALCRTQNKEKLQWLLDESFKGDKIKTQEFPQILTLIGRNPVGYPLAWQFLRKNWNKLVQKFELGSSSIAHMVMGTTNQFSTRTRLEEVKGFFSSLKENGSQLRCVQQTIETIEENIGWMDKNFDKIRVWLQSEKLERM
Cneo AK release – Cryptococcus neoformans cell lysis inducers, primary screen, AK release luminescence, single concentration. C. neoformans lysis, adenylate kinase release luminescence, 4 h; normalised: neutral wells 0, clomiphene wells 100. lysis activity, % at 15 µM. 360,000 tested, 0.2% active;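 active = mean lysis activity across replicates of at least 80%, whatever share of replicates individually reach that level; inactive = mean lysis activity below 80%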
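read-out = cell lysis signal | test system = log-phase Cryptococcus neoformans yeast cells | input = cells at 5 × 10^6 per mL | medium = fresh YPD growth medium | signal = luminescent adenylate kinase detection reagent | timing = 4 h at 37 °C static, read 1 h later | dosing = single dose | controls = Clomiphene as positive lysis control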
Ecoli rRNA inh – reduced GFP signal of wild-type E. coli, primary screen, bacterial rRNA inhibitor project, GFP/RFP fluorescence, OD600, single point; E. coli WT GFP vs humanized-ribosome RFP mutants, 24 h; stronger effect = lower value; DMSO median 0, no signal -100; GFP signal change (wild-type ribosome), % (test concentration not listed); 350,000 tested, 1.6% active; AID 720706, 2013;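 active = significant combined selectivity score with lowered wild-type GFP, culture density cut under 30%, mutant RFP and density less affected; inactive = any of these conditions unmet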
HIV Env fusion – inhibitors of HIV-1 Env-driven cell-cell fusion, primary screen, HeLa-JRFL effector, CEM21 target cells, luciferase | inhibition, % at 12.3 µM | AID 651610, 2012 | 360,000 tested, 1.1% active;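 active = mean replicate inhibition score of at least 50 and every replicate individually at or above 50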;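 also: 0% = plate neutral controls and 100% = maraviroc near 300 nM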
* marks the source's active call; other numbers are inactive results; . = not tested or not shown; [ ] = dose if it differs, or a comment. Sampled rows, rich in hits. Any-hit rate of the full collection: about 3.5%.

SMILES	FGF22 binding	PGC1a acetyl inh	ERAP1 inh	Cneo AK release	Ecoli rRNA inh	HIV Env fusion
Cc1nnn(C23CC4CC(CC(CC(=O)Nc5ccc(C)c(C)c5)(C4)C2)C3)n1	0.0	.	-3.9	-2.3	-18.6*	.
CC(C)C[C@H]1CNC(=S)N1C[C@H]1CCCN1C[C@H](CC(C)C)N1C[C@H](CC(C)C)N(CCc2ccccc2)C1=S	-0.5	-3.3	.	5.5	16.2	-8.8
N#CC1=C(N)N2C(=C(C#N)C13CCN(Cc1ccccc1)CC3)Nc1ccccc12	.	11.0	.	0.2	.	.
C#CCNC(=O)C1=C[C@@H](C2CC2)C[C@@H](OCCCCO)O1	0.2	2.7	6.9	0.5	1.5	-14.2[16.7 µM]
O=C(Nc1ccccc1NC(=O)c1csnn1)c1csnn1	43.2*	2.7	2.4	.	5.5	7.6
COc1ccccc1C1CCN(Cc2ccccc2)CC1	-0.1	4.3	1.0	-1.4	3.1	-12.8
Cc1ccc(S(=O)(=O)N(C)C[C@@H]2Oc3ccc(N(C)C)cc3CC(=O)N([C@H](C)CO)C[C@H]2C)cc1	-0.9	-3.6	0.1	0.5	1.1	.
CC(=O)Nc1ccc2nc(NC(=O)C(Cl)(Cl)Cl)sc2c1	.	.	-2.0	.	-37.1*	-4.1
CN(c1cccc(NC(=O)c2ccc(C(C)(C)C)cc2)c1)S(C)(=O)=O	42.9*	-1.5	0.9	-9.2	-15.3	-104.9
O=C(NCC1CC1)[C@H]1[C@H](CO)[C@H]2Cn3c(cccc3=O)[C@H]2N1C(=O)CC1CC1	-0.4	.	0.1	-0.1	2.5	.
COc1cc([N+](=O)[O-])ccc1NC(=S)NNC(=O)CCC(=O)Nc1ccccc1Cl	-0.1	5.3	-2.1	-5.8	-17.0*	-14.5
O=C(COC(=O)C12CC3CC(CC(Br)(C3)C1)C2)Nc1c(F)cccc1F	0.1	.	2.4	0.0	-26.6*	6.6
COc1cc2c3c(c1)C(C)=CC(C)(C)N3C(=O)C2=O	-0.1	-0.6	2.2	.	-7.7	-16.1
C1=Nc2c(NCc3ccccc3)ncnc2Oc2ccccc21	.	-5.8	.	.	.	.
CCN(CC)CCn1c(=N)n(CC(O)c2ccc(OC)c(OC)c2)c2ccccc21 (stereo not given)	-0.1	.	10.1	.	6.0	1.2
CCN1C(C)=C(C)S/C1=C1\SC(=S)N(C2CCCCC2)C1=O	44.1*	.	-3.5	.	7.1	11.1
O=C(CSc1ccccn1)Nc1cccc2ccccc12	0.7	2.2	87.8*	-3.2	.	2.1
CN(C)S(=O)(=O)c1ccc(N2CCCC2)c(C(=O)NCC2CCCCC2)c1	0.3	.	-1.9	.	16.8	24.4
CCCc1nc2sc3c(c2c(=O)[nH]1)CCCC3	43.4*	-0.2	1.6	.	.	-2.2
Cc1ccc(CNC(=O)c2ccc3c(=O)c(O)c(-c4ccc(C)cc4)[nH]c3c2)cc1	0.0	15.4	1.3	-2.8	3.2	56.6*
COc1ccccc1N1CCN(/N=C\c2sccc2C)CC1	0.1	-1.7	-1.7	.	-27.6*	-24.9
COc1ccccc1/C=C/C(=O)NC(=S)NCC1CCCO1 (stereo not given)	0.1	10.3	-2.2	4.0	-25.0*	-6.4
CCOC(=O)c1c(C)cc(O)cc1O	0.0	5.1	-0.5	-0.2	.	.
COc1cc(C)c(C(=O)Oc2cc(C)c(C(=O)O)c(O)c2C)c(O)c1C	1.6*	13.0	0.2	-0.9	-32.6	.
O=C(Cn1c(=O)n(Cc2ccco2)c(=O)c2c3c(sc21)CCCCC3)Nc1ccccc1	.	-14.3	.	0.1	.	15.8
SMILES	FGF22 binding	PGC1a acetyl inh	ERAP1 inh	Cneo AK release	Ecoli rRNA inh	HIV Env fusion
COc1ccc(C(=O)Cn2nnc(-c3ccccc3F)n2)cc1	0.0	-22.3	-3.5	-3.4	-30.6*	.
COc1cccc2cc(C(=O)N3CC(C)OC(C)C3)c(=O)oc12 (stereo not given)	-0.1	.	-1.9	0.5	7.3	-43.8
O=c1cc(O)c(-c2ccccc2Cl)c(Cl)[nH]1	.	-10.6	.	1.2	.	-32.7
Cc1c(NC(=O)CSc2ncn[nH]2)c(=O)n(-c2ccccc2)n1C	.	.	1.0	2.7	16.6	.
Clc1ccccc1-c1nnc(CNC2CC2)o1	43.6*	.	-1.1	.	-0.2	9.6
CC1(C)Cc2ccccc2-c2nc(NCCCO)[nH]c(=O)c21	41.6	-14.7	-3.0	-2.2	-42.9*	-1.6
O=C(C[C@@H]1C[C@@H]2c3cc(NC(=O)Cc4ccncc4)ccc3O[C@@H]2[C@H](CO)O1)NCCc1ccccc1	0.1	-1.8	0.5	-1.6	3.6	5.0[16.7 µM]
CN(C)CC(=O)Nc1ccc2c(c1)[C@H]1C[C@H](CC(=O)NCc3cccc(F)c3)O[C@@H](CO)[C@H]1O2	0.0	-0.5	0.5	-4.0	-2.4	64.5*[16.7 µM]
COC(=O)c1sc(C(F)(F)F)c(-c2ccccc2)c1S(=O)(=O)N1CCOCC1	0.0	-7.0	-2.2	4.5	.	10.3
COC(=O)c1oc2ccccc2c1NC(=O)c1ccccc1O	43.2*	14.7	2.7	-19.1	-23.6	13.9
C(=N\N1CCN(c2ccccn2)CC1)/c1cccc2ccccc12	0.1	-2.0	1.8	-1.9	-20.8*	1.2
Cc1nc2ccccc2c2oc(C(=O)NCCCN3CCCC3=O)cc12	.	-0.8	-0.1	0.6	-6.1	-325.2
COC(=O)CSc1nc(C(C)C)nc2ccccc12	.	8.2	.	-3.9	.	12.1
COc1ccccc1-c1nc(S(=O)(=O)c2ccccc2)c(N2CCOCC2)o1	-0.1	.	3.1	-0.4	4.0	-6.6
O=C(COC(=O)c1c[nH]c(=O)[nH]c1=O)Nc1ccccc1F	43.3*	.	-0.8	.	15.4	0.8
C[C@H](CO)N1C[C@H](C)[C@H](CN(C)Cc2ccc(Cl)c(Cl)c2)Oc2c(NC(=O)Nc3ccccc3)cccc2C1=O	-0.4	-7.2	3.2	89.7*	-1.9	7.8[16.7 µM]
CCCNC(=O)C[C@H]1C[C@H]2c3cc(NC(=O)Nc4ccc(OC)cc4)ccc3O[C@H]2[C@@H](CO)O1	-0.5	-1.2	-4.2	89.7*	4.3	.
